These results are taken from BindingDB's records for doi:10.1021/jm2007886 (Universidad Complutense De Madrid, 2011).

Test [1] deals with 5-hydroxytryptamine receptor 2A (Rattus norvegicus, UniProt P14842). The experiment in a line: Displacement of [3H]ketanserin from 5HT2A receptor in Sprague-Dawley albinus rat frontal cortex membranes after 15 mins. In a few lines: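 Rat frontal cortex membranes (male Sprague–Dawley, 180–200 g). Nonspecific binding was set with 1 μM cinanserin.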
Test [2] addresses T1, 5-hydroxytryptamine receptor 3A (Rattus norvegicus, UniProt P35563).
T1 sequence (P35563 whole entry): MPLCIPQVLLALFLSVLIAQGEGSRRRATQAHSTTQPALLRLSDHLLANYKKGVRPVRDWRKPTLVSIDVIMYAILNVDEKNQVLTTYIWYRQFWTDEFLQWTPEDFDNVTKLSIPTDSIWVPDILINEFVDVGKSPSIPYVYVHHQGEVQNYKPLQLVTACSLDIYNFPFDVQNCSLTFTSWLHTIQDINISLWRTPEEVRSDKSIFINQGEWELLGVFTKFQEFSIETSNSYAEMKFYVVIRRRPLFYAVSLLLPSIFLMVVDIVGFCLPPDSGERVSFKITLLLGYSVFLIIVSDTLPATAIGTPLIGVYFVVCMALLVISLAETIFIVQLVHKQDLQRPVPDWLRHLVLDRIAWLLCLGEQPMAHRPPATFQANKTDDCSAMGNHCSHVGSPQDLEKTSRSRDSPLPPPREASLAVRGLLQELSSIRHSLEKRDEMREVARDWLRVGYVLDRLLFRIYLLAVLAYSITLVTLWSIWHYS
The experiment in a line: Displacement of [3H]-LY278584 from 5HT3 receptor in Sprague-Dawley albinus rat cerebral cortex membranes after 30 mins. For orientation: In a radioligand displacement assay an active substance lowers the binding of a labelled ligand.

For test [3], the target named is T2, 5-hydroxytryptamine receptor 1A (Rattus norvegicus, UniProt P19327).
T2 sequence (P19327 whole entry): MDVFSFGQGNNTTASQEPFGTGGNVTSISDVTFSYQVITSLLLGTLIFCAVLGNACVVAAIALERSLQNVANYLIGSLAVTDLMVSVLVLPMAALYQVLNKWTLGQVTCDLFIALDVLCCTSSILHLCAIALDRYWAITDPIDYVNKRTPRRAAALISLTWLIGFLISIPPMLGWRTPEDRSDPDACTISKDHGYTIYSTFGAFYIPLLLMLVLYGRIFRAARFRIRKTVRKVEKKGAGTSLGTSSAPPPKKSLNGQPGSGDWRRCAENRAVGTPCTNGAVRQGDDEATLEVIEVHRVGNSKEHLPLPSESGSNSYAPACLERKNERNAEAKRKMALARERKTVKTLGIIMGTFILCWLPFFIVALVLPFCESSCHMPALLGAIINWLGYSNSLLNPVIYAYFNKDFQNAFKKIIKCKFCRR
As to the kind of experiment: Displacement of [3H]-8-OH-DPAT from 5-HT1A receptor in Sprague-Dawley albinus rat cerebral cortex membranes after 15 mins.

The target in another test is D(2) dopamine receptor (Rattus norvegicus, UniProt P61169). The experiment in a line: Displacement of [3H]spiperone from dopamine D2 receptor in Sprague-Dawley albinus rat striatal membranes after 15 mins.
Sequence of D(2) dopamine receptor (P61169 whole entry): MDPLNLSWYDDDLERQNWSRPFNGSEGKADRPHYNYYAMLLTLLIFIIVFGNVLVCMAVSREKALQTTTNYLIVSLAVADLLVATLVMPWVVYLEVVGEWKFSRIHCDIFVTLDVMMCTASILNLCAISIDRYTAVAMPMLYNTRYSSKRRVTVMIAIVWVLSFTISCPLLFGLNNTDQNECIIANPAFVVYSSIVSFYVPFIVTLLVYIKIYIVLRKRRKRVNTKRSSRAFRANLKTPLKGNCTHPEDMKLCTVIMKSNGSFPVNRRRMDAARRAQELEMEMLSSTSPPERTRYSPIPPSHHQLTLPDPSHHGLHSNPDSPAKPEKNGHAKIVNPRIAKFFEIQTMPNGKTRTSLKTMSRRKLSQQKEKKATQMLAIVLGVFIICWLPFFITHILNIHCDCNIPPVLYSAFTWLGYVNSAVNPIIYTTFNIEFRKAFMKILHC
Test [4] has as its target 5-hydroxytryptamine receptor 7 (Rattus norvegicus, UniProt P32305). The experiment in a line: Displacement of [3H]-5-CT from 5HT7 receptor in Sprague-Dawley albinus rat hyphalamic membranes after 120 mins.
Test [5] has as its target 5-hydroxytryptamine receptor 4 (Rattus norvegicus, UniProt Q62758). The experiment in a line: Displacement of [3H]GR113808 from 5HT4 receptor in Sprague-Dawley albinus rat striatal membranes after 30 mins by scintillation counting.

Usually Ki stands for the dissociation constant of the complex between target and ligand, obtained from inhibition or displacement. High values mean a looser hold on the target, low ones a stronger hold on the target.

Molecules are shown by their SMILES. A value given as a limit tells only on which side of the number the result lay.

Sequence of 5-hydroxytryptamine receptor 2A (P14842 whole entry): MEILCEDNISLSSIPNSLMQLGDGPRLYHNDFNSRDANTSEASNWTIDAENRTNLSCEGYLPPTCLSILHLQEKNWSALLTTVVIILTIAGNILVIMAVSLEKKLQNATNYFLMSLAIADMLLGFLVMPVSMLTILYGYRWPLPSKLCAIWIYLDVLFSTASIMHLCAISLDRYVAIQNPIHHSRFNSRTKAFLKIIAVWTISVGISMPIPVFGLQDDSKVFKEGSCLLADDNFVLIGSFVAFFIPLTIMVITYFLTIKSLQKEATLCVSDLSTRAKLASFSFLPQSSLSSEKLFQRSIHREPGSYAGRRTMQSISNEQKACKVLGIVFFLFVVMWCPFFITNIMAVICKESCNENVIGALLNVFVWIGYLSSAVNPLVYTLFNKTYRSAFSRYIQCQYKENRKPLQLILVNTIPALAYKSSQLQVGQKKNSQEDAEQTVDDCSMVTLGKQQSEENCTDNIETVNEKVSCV
Sequence of 5-hydroxytryptamine receptor 7 (P32305 whole entry): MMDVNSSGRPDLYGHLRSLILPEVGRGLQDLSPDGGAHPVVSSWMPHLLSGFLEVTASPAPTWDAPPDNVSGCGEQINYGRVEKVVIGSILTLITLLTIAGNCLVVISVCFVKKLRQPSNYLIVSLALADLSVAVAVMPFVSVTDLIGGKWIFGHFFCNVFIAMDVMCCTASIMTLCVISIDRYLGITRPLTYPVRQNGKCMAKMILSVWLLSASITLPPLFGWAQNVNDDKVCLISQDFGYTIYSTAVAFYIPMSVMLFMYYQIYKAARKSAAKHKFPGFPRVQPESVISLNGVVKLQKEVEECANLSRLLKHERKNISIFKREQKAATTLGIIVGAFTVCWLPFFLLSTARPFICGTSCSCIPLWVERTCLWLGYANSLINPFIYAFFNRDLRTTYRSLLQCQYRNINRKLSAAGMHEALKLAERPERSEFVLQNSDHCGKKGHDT
Sequence of 5-hydroxytryptamine receptor 4 (Q62758 whole entry): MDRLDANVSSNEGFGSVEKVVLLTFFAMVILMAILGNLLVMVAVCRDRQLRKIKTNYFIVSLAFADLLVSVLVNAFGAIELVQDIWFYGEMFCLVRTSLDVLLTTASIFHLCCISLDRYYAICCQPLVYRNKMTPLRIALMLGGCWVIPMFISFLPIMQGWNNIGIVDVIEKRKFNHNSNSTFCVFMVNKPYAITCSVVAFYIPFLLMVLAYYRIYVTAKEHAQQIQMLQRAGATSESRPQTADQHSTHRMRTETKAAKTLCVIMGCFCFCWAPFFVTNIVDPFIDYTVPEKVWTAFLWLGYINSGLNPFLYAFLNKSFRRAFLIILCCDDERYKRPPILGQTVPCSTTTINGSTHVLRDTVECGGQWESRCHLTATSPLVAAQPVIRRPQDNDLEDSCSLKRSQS

On to `O=c1n(CCCCCNCC2CCc3ccccc3O2)c(O)c2n1CCC2` (stereo not given), for which the Ki in test [1] and in test [2] was > 1000 nM in each case. As for `O=c1n(CCCCNCCc2cccs2)c(O)c2n1CCC2`, the Ki in test [3] is > 1000 nM. As for `O=c1n(CCCCNCCc2ccccn2)c(O)c2n1CCC2`, in test [3], the Ki was > 1000 nM. Regarding `O=c1n(CCCCNCc2ccc3ccccc3n2)c(O)c2n1CCC2`, the Ki in test [1] and in test [2] was > 1000 nM in each case. `O=c1n(CCCCNCC2CCc3ccccc3O2)c(O)c2n1CCCC2` (stereo not given): the Ki in test [1] and in test [2] was > 1000 nM in each case. `O=c1n(CCCCNCCc2ccco2)c(O)c2n1CCC2`: in test [3], the Ki was > 1000 nM. For `O=c1n(CCCNCC2CCc3ccccc3O2)c(O)c2n1CCC2` (stereo not given), the Ki in test [1] and in test [2] was > 1000 nM throughout. `O=c1scc(O)n1CCCCCCNCC1CCc2ccccc2O1` (stereo not given): the Ki in test [1] is > 1000 nM. For `O=c1n(CCCCNCc2ccccc2)c(O)c2n1CCC2`, the Ki in test [3] was > 1000 nM. With `O=c1scc(O)n1CCCCNCC1CCc2ccccc2O1` (stereo not given), in test [1], the Ki is > 1000 nM. Same read-out and setting: the value for `O=c1n(CCCCNCc2ccc3ccccc3c2)c(O)c2n1CCC2` was > 1000 nM; that for `O=c1scc(O)n1CCCCCNCC1CCc2ccccc2O1` (stereo not given) was > 1000 nM.

For the compound `O=c1n(CCCCNCc2cccs2)c(O)c2n1CCC2`, the Ki in test [3] is > 1000 nM. Turning to `O=c1n(CCCCNCC2CCc3ccccc3O2)c(O)c2n1CSC2` (stereo not given), the Ki in test [1] was > 1000 nM. Take `O=c1n(CCCCNCCc2ccccc2)c(O)c2n1CCC2`: in test [3], the Ki is > 1000 nM. In the case of `O=c1n(CCCCNCc2ccco2)c(O)c2n1CCC2`, the Ki in test [3] was > 1000 nM. As to `O=c1n(CCCCNCc2cccc3ccccc23)c(O)c2n1CCC2`, the Ki in test [3] was > 1000 nM. For `O=c1n(CCCCNCCc2cccc3ccccc23)c(O)c2n1CCC2`, the Ki in test [1] is > 1000 nM; in test [3] it was 28 nM; at D(2) dopamine receptor, > 1000 nM; in test [4], > 1000 nM; in test [2], > 1000 nM; in test [5], > 1000 nM. On to `O=c1n(Cc2cccc(CNCC3CCc4ccccc4O3)c2)c(O)c2n1CCC2` (stereo not given), for which the Ki in test [1] and in test [2] was > 1000 nM each time. `O=c1scc(O)n1CCCCCCCCNCC1CCc2ccccc2O1` (stereo not given): the Ki in test [1] was > 1000 nM. As for `O=c1n(CCCCNCc2ccccn2)c(O)c2n1CCC2`, the Ki in test [3] was > 1000 nM. In the case of `O=c1n(CCCCNCCc2ccc3ccccc3c2)c(O)c2n1CCC2`, the Ki (at D(2) dopamine receptor; in test [2]) was > 1000 nM in each case.

On to `O=c1n(Cc2ccc(CNCC3CCc4ccccc4O3)cc2)c(O)c2n1CCC2` (stereo not given), for which the Ki is > 1000 nM in test [1], 28 nM in test [3] and > 1000 nM in test [2]. With `O=c1n(CCCCCCNCC2CCc3ccccc3O2)c(O)c2n1CCC2` (stereo not given), the Ki in test [1] and in test [2] was > 1000 nM in each case.

`O=c1n(C/C=C/CNCC2CCc3ccccc3O2)c(O)c2n1CCC2` (stereo not given): in test [1], the Ki was > 1000 nM.

Regarding `O=c1n(CC#CCNCC2CCc3ccccc3O2)c(O)c2n1CCC2` (stereo not given), in test [3], the Ki was > 1000 nM.
